Reference: ChEMBL document CHEMBL3875203, “Small molecule mimics of DFTamP1, a database designed anti-Staphylococcal peptide” (Bioorg Med Chem, 2017)
≈ marks a conversion by molar mass, not a printed value. Calls of active or inactive are those of the source. The calls are words filed in the database; no cut-off is given here.

Tests used:
Staphylococcus aureus [1] = assay: Antibacterial activity against methicillin-resistant Staphylococcus aureus USA300 after 20 hrs by microdilution method; type: functional; settings: USA300, 20 h
Procedure, shortened: (§1)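 MIC = lowest concentration with no detectable growth. pH series run at pH 6.8, 7.4 and 8.0. Daptomycin wells carried 2 mM Ca²⁺. Repeated by different investigators on different dates.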

Staphylococcus aureus [2] = assay: Antibacterial activity against Staphylococcus aureus UAMS-1 after 20 hrs by microdilution method; type: functional; settings: UAMS-1, 20 h
Procedure, shortened: (§2)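 Incubated ~20 h at 37°C, then read at 630 nm. MIC is the lowest concentration with no detectable growth. Daptomycin assays had 2 mM Ca²⁺ added to the medium. Repeated several times by different investigators.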

Staphylococcus aureus [3] = assay: Antibacterial activity against Staphylococcus aureus USA400 after 20 hrs by microdilution method; type: functional; settings: USA400, 20 h; procedure, shortened: as §2
Staphylococcus aureus [4] = assay: Antibacterial activity against Staphylococcus aureus Mu50 after 20 hrs by microdilution method; type: functional; settings: Mu50, 20 h; procedure, shortened: as §2
Staphylococcus aureus [5] = assay: Antibacterial activity against Staphylococcus aureus Newman after 20 hrs by microdilution method; type: functional; procedure, shortened: as §2
Staphylococcus aureus [6] = assay: Antibacterial activity against Staphylococcus aureus USA200 after 20 hrs by microdilution method; type: functional; settings: USA200, 20 h; procedure, shortened: as §2
Staphylococcus aureus [7] = assay: Ratio of MIC for methicillin-resistant Staphylococcus aureus USA300 in presence of 100 mM NaCl to MIC for methicillin-resistant Staphylococcus aureus USA300 in absence of 100 mM NaCl; type: functional
Procedure, shortened: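 Broth microdilution MIC against S. aureus USA300 in TSB with and without 100 mM NaCl. Inoculum 10⁶ CFU/mL exponential-phase cells, ~20 h at 37°C, OD630 read-out, no-growth endpoint. Ratio of MIC with salt to MIC without salt.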

[8] = Therapeutic index, ratio of HC50 for human RBC to MIC for methicillin-resistant Staphylococcus aureus USA300; settings: human red blood cells, read-out: TI
Procedure, shortened: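 Supernatant hemoglobin read at 545 nm; 1% Triton X-100 = 100% lysis, untreated = 0%. HL50 divided by USA300 MIC gives the selectivity index.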

Pseudomonas aeruginosa [9] = assay: Antibacterial activity against Pseudomonas aeruginosa PAO1 after 20 hrs by microdilution method; type: functional; settings: PAO1, 20 h; procedure, shortened: as §2
[10] = Hemolytic activity against human RBC after 1 hr; type: ADME, cell-based, Erythrocyte; settings: human red blood cells
Procedure, shortened: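 Human red blood cells were washed three times in normal saline (800 g, 10 min) and made up as a 2% suspension. After centrifugation, supernatant absorbance was read at 545 nm. Lysis was set at 100% for 1% Triton X-100 and 0% for untreated cells; HL50 is the 50% hemolytic concentration.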

Klebsiella pneumoniae = assay: Antibacterial activity against Klebsiella pneumoniae ATCC 13883 after 20 hrs by microdilution method; type: functional; settings: ATCC 13883, 20 h; procedure, shortened: as §2
[11] = Retention time of the compound by HPLC method; type: physicochemical
Escherichia coli [12] = assay: Antibacterial activity against Escherichia coli ATCC 25922 after 20 hrs by microdilution method; type: functional; settings: ATCC 25922, 20 h; procedure, shortened: as §2
Staphylococcus aureus [13] = assay: Induction of membrane damage in methicillin-resistant Staphylococcus aureus USA300 measured for 90 mins by propidium iodide staining based fluorescence spectroscopic analysis; type: functional
Staphylococcus aureus [14] = assay: Antibacterial activity against methicillin-resistant Staphylococcus aureus USA300 LAC after overnight incubation by broth microdilution method; type: functional; procedure, shortened: as §1
Pseudomonas aeruginosa [15] = assay: Antibacterial activity against Pseudomonas aeruginosa PAO1 after overnight incubation by broth microdilution method; type: functional
Escherichia coli [16] = assay: Antibacterial activity against Escherichia coli K-12 after overnight incubation by broth microdilution method; type: functional
Staphylococcus aureus [17] = assay: Antibacterial activity against methicillin-resistant Staphylococcus aureus USA300 after 20 hrs at pH 6.8 to 8 by microdilution method; type: functional; procedure, shortened: as §1
Staphylococcus aureus [18] = assay: Inhibition of methicillin-resistant Staphylococcus aureus USA300 preformed biofilms after 24 hrs by XTT assay; type: functional
Procedure, shortened: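 USA300 biofilms formed for 24 h on polystyrene wells, washed, then treated with compounds for 24 h. Remaining biofilm quantified by XTT reduction (2 h, 37°C, absorbance 450 nm, medium-plus-XTT blank). Compared with untreated control.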

Staphylococcus aureus [19] = assay: Induction of membrane damage in methicillin-resistant Staphylococcus aureus USA300 measured up to 90 mins by propidium iodide staining based fluorescence spectroscopic analysis
Staphylococcus aureus [20] = assay: Inhibition of surface attachment by methicillin-resistant Staphylococcus aureus USA300 assessed as reduction in biofilm formation after 4 hrs by XTT assay; type: functional

Compound | MIC (Staphylococcus aureus [1]) [µM] | MIC (Staphylococcus aureus [2]) [µM] | MIC (Staphylococcus aureus [3]) [µM] | MIC (Staphylococcus aureus [4]) [µM] | MIC (Staphylococcus aureus [5]) [µM] | MIC (Staphylococcus aureus [6]) [µM] | Ratio (Staphylococcus aureus [7]) | selectivity ratio [8] | MIC (Pseudomonas aeruginosa [9]) [µM] | HC50 at 1 h [10] [µM] | MIC (Klebsiella pneumoniae) [µM] | Retention_time [11] [min] | MIC (Escherichia coli [12]) [µM] | Activity (Staphylococcus aureus [13]) | further results
CS(=O)(=O)O.CS(=O)(=O)O.Cn1cc(C2(c3cn(C)c4cc(C5=NCCN5)ccc34)CCCCC2)c2ccc(C3=NCCN3)cc21 | 12.5 to 25 | ≥ 25 | 12.5 | 25 | 12.5 | 25 | <=2 | – | – | – | – | – | – | – | –
Cl.Clc1cccc(Cl)c1C(c1c[nH]c2ccc(C3=NCCN3)cc12)c1c[nH]c2ccc(C3=NCCN3)cc12 | 12.5 | – | – | – | – | – | – | > 48 | > 50 | > 600 | > 50 | 10.537 | > 50 | – | –
Brc1cccc(Br)c1C(c1c[nH]c2cc(C3=NCCN3)ccc12)c1c[nH]c2cc(C3=NCCN3)ccc12.CS(=O)(=O)O.CS(=O)(=O)O | 3.1 to 12.5 | 6.2 | 3.1 | 6.2 | 3.1 to 6.2 | 3.1 | – | 24 to 48 | > 50 | 150 | > 50 | 11.159 | > 50 | Active | –
H-GLLSLLSLLGKLL-NH2 | – | – | – | – | – | – | – | – | – | – | – | – | – | – | MIC (Staphylococcus aureus [14]): 3.1 µM; MIC (Pseudomonas aeruginosa [15]): > 120 µM; MIC (Escherichia coli [16]): > 120 µM
CCCCCCCCCC(=O)N[C@@H](Cc1c[nH]c2ccccc12)C(=O)N[C@@H](CC(N)=O)C(=O)N[C@@H](CC(=O)O)C(=O)N[C@@H]1C(=O)NCC(=O)N[C@@H](CCCN)C(=O)N[C@@H](CC(=O)O)C(=O)N[C@H](C)C(=O)N[C@@H](CC(=O)O)C(=O)NCC(=O)N[C@H](CO)C(=O)N[C@@H]([C@H](C)CC(=O)O)C(=O)N[C@@H](CC(=O)c2ccccc2N)C(=O)O[C@@H]1C [DAPTOMYCIN] | 0.78 (≈ 1.26 µg/mL) | > 12.5 | 0.78 (≈ 1.26 µg/mL) | 3.1 (≈ 5.02 µg/mL) | – | 0.78 (≈ 1.26 µg/mL) | – | – | – | – | – | – | – | Active | –
CS(=O)(=O)O.CS(=O)(=O)O.c1ccc(C(c2c[nH]c3cc(C4=NCCN4)ccc23)c2c[nH]c3cc(C4=NCCN4)ccc23)cc1 | 25 | – | – | – | – | – | – | 24 | > 50 | 600 | > 50 | 10.643 | > 50 | – | –
CC(C)(c1c[nH]c2cc(C3=NCCN3)ccc12)c1c[nH]c2cc(C3=NCCN3)ccc12.CS(=O)(=O)O.CS(=O)(=O)O | 25 | – | – | – | – | – | – | 33 | > 50 | > 830 | > 50 | 10.005 | > 50 | – | –
CCC(CC)(c1c[nH]c2cc(C3=NCCN3)ccc12)c1c[nH]c2cc(C3=NCCN3)ccc12.CS(=O)(=O)O.CS(=O)(=O)O | 6.2 | – | – | – | – | – | <=2 | 48 | > 50 | 300 | > 50 | 11.015 | > 50 | – | –
CS(=O)(=O)O.CS(=O)(=O)O.c1cc2c(Cc3c[nH]c4cc(C5=NCCN5)ccc34)c[nH]c2cc1C1=NCCN1 | 50 | – | – | – | – | – | – | 26 | > 50 | 1300 | > 50 | 9.215 | > 50 | – | –
CS(=O)(=O)O.CS(=O)(=O)O.c1cc2c(C3(c4c[nH]c5cc(C6=NCCN6)ccc45)CCCCC3)c[nH]c2cc1C1=NCCN1 | 6.2 | 25 | 6.2 | 6.2 | 6.2 | 6.2 | <=2 | 24 to 48 | > 50 | 150 to 300 | > 50 | 11.276 | > 50 | Active | MIC (Staphylococcus aureus [14]): 6.2 µM; MIC (Pseudomonas aeruginosa [15]): 100 µM; MIC (Escherichia coli [16]): > 200 µM
CS(=O)(=O)O.CS(=O)(=O)O.Clc1ccc(C(c2c[nH]c3cc(C4=NCCN4)ccc23)c2c[nH]c3cc(C4=NCCN4)ccc23)c(Cl)c1 | 3.1 to 6.2 | – | – | – | – | – | – | 12 | 25 to 50 | 40 | > 50 | 11.924 | 12.5 | – | –
CCCC(CCC)(c1c[nH]c2cc(C3=NCCN3)ccc12)c1c[nH]c2cc(C3=NCCN3)ccc12.CS(=O)(=O)O.CS(=O)(=O)O | 1.6 to 3.1 | 12.5 to 25 | 3.1 | 3.1 | 3.1 | < 1.5 | <=2 | 48 to 96 | > 50 | 150 | > 50 | 12.102 | > 50 | – | Activity (Staphylococcus aureus [17]): Active; inhibition (INH) (Staphylococcus aureus [18]): 50%; Activity (Staphylococcus aureus [19]): Active; inhibition (INH) (Staphylococcus aureus [20]): 40%
CS(=O)(=O)O.CS(=O)(=O)O.Clc1cccc(Cl)c1C(c1c[nH]c2cc(C3=NCCN3)ccc12)c1c[nH]c2cc(C3=NCCN3)ccc12 | 6.2 to 12.5 | > 25 | 12.5 | > 25 | 12.5 | 12.5 | <=2 | 24 to 48 | > 50 | 300 | > 50 | 10.973 | > 50 | Active | –
CS(=O)(=O)O.CS(=O)(=O)O.NCc1ccc2c(C3(c4c[nH]c5cc(CN)ccc45)CCCCC3)c[nH]c2c1 | 6.2 to 12.5 | – | – | – | – | – | – | 12 to 24 | > 50 | 75 to 150 | > 50 | 10.788 | > 50 | – | –
CS(=O)(=O)O.CS(=O)(=O)O.Clc1ccc(C(c2c[nH]c3cc(C4=NCCN4)ccc23)c2c[nH]c3cc(C4=NCCN4)ccc23)cc1 | 3.1 to 6.2 | 12.5 | 6.2 | 6.2 | 6.2 | 6.2 | <=2 | 24 to 48 | 25 | 150 | > 50 | 11.491 | > 50 | Active | –
CS(=O)(=O)O.CS(=O)(=O)O.c1cc2c(C(c3c[nH]c4cc(C5=NCCN5)ccc34)C3CCCCC3)c[nH]c2cc1C1=NCCN1 | 3.1 | – | – | – | – | – | – | 7 to 14 | > 50 | 20 to 40 | > 50 | 11.832 | > 50 | – | –
